# Dynein transport = inhibitors of GR-EGFP nuclear translocation, primary screen, dynein cargo transport inhibitor project, imaging, high-content, 3617.4 mouse cells; z-score, hits read low; test concentration mostly 20 µM; stimulated with dexamethasone, 1 µM; active compounds read low; 220,000 compounds, 0.47% hits;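 active = plate z-score of nuclear minus cytoplasmic receptor signal below a set negative limit, without overly bright fluorescence or cell loss, cut at about -3.5 in these data, passing the limit was not always enough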;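 note: z-score of nuclear minus cytoplasmic ring GR-EGFP intensity difference per well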
#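 Buffer or medium: tet-free medium with charcoal-stripped serum / Also added: dexamethasone agonist, 1.0 µM final, for 30 min / Timing: induction 48 h, compound 1 h, agonist 30 min / Measured by: high-content fluorescence imaging after fixation / Read-out: nuclear-to-cytoplasmic GR-EGFP distribution per well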
# Beta2AR agonist = beta2AR agonists driving receptor internalization, primary screen, cell-based, FAP fluorogen, flow cytometry; Am2.2-beta2AR cells; Beta-2 adrenergic receptor (Homo sapiens), P07550; response, % (concentration not given with the values); 340,000 compounds, 0.43% hits;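 active = response above a set limit, near 3 SD of response in nonfluorescent compounds, cut at about 42% in these data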
# Mdm2 ligase inh = MDM2-luciferase reporter signal enhancers, primary screen, MDM2 E3 ligase inhibitor project, cell-based, luminescence, 1536-well; E3 ubiquitin-protein ligase Mdm2 (Homo sapiens), Q00987; cell-based MDM2 ubiquitination luciferase reporter, 2 h; 0 = plate control, 100 = twice control, blank-subtracted; signal enhancement, % at 5 µM; 210,000 compounds, 0.11% hits; AID 1230, 2008;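 active = signal enhancement of 30% or more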;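 note: luminescence tracks abundance of the self-degrading MDM2-luciferase fusion protein; higher signal means inhibition of MDM2 E3 ligase activity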
# Target sequence (Q00987 whole entry, looked up, the tested form may be a part): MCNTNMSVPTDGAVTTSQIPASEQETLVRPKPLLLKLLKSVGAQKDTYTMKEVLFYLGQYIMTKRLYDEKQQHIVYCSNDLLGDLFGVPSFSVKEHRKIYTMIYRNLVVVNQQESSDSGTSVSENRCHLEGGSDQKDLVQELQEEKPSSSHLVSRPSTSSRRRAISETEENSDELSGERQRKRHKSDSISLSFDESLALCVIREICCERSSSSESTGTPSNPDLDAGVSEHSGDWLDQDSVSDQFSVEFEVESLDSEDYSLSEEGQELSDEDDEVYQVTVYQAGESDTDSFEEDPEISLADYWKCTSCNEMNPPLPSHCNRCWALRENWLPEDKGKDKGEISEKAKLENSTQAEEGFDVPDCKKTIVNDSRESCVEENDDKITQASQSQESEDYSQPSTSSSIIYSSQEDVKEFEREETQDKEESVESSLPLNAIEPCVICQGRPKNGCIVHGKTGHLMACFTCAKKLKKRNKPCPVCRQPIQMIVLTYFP
#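 System: stable MDM2–luciferase fusion reporter cells / Input: 2000 cells seeded into each well / Schedule: 4 h settle plus 2 h compound, 37 °C / Compound: single-point 5 µM / Buffer or medium: cells held in DMEM / Benchmarks: control and blank well means / Evaluation: percent signal gain over controls, blank-subtracted / Measured by: luciferase luminescence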
# Mdm2 MdmX PPI = inhibitors of human Mdm2-MdmX association, primary screen, cell-based, luminescence, split luciferase, SaOS-2, uHTS; Protein Mdm4 (Homo sapiens) + E3 ubiquitin-protein ligase Mdm2 (Homo sapiens), …; inhibition, % at 8 µM; SaOS-2 split-luciferase Mdm2/MdmX complementation; 330,000 compounds, 3% hits; AID 485346, 2010;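 active = inhibition of at least 50% at 8 µM in the primary screen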
# CHOP UPR activ = activators of apoptotic CHOP UPR arm, primary screen, cell-based, CHO-CHOP luciferase reporter, luminescence, uHTS | UPR activation; percent of tunicamycin response over DMSO baseline | activation, % at 10 µM | 330,000 compounds, 0.34% hits;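 active = at 10 µM dose, activation of 40% or more, normalized to positive control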;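 note: 100% = tunicamycin at 10 µg/mL and 0% = DMSO alone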
#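 System: CHO CHOP reporter cells. Amount: 500 cells per well. Buffer or medium: F12 medium, 10% FBS. Compound dosing: one dose, 10 µM in 0.5% DMSO. Incubation: 6 h compound exposure at 37 °C after overnight seeding. Technique: Steady-Glo luciferase luminescence. Benchmarks: tunicamycin and DMSO controls.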
# XBP1 UPR activ = activators of adaptive XBP1 UPR arm, primary screen, cell-based, CHO-XBP1 luciferase reporter, luminescence, uHTS; IRE1-XBP1 UPR activation; percent of tunicamycin response, DMSO as zero; activation, % at 20 µM; 330,000 compounds, 0.33% hits; AID 463104, 2010;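 active = versus positive control, 20 µM dose yields 30% or more activation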;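 note: 100% = tunicamycin at 10 µg/mL and 0% = DMSO only wells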
#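 Material – CHO cell line with stable XBP1 luciferase reporter · Buffer or medium – F12 plus 10% FBS · Compound – single point, 20 µM final compound, 1% DMSO · Schedule – 16-18 h cell attachment at 37 °C, then 6 h compound exposure · Signal – Steady-Glo luminescence read · Benchmarks – high control tunicamycin 10 µg/mL final, low control DMSO vehicle only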
# Mdm2 MdmX conf = Mdm2-MdmX complex disruptors, retested hits, confirmation, luminescence, single concentration; Mdm2-MdmX binding, luminescent assay; shares compounds with Mdm2 MdmX PPI; 10,000 compounds, 55% hits; inhibition, % at 8 µM; AID 489028, 2010; in the data active = inhibition above about 40%
# FLuc counter = full-length luciferase signal inhibition, confirmation, counter-screen for Mdm2/MdmX interaction inhibitor project, cell-based, single concentration, SaOS-2 | shares compounds with Mdm2 MdmX PPI | SaOS-2 full-length luciferase counterscreen, luminescence | inhibition, % at 8 µM | 6,200 compounds, 77% hits | AID 504607, 2011;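 active = mean inhibition at 8 µM reaching about 37%, which flags the compound as non-specific, limit read from the data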;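 note: p53-null SaOS-2 cells with luciferase driven by a doxycycline-inducible promoter; compound on cells about two nights before reading with doxycycline added after day one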
# * hit, by the source's call; nt = not tested or not shown. Most compounds without a hit are left out; they make up all but 3.7% or so of the library.
SMILES,Dynein transport,Beta2AR agonist,Mdm2 ligase inh,Mdm2 MdmX PPI,CHOP UPR activ,XBP1 UPR activ,Mdm2 MdmX conf,FLuc counter
C(=N\Nc1nc2ccccc2s1)/c1ccccn1,-0.59,5.5,-89.8,94.4*,-9.6,-8.9,95.5*,48.1*
CC(C)(C)S(=O)(=O)c1nc2ccccc2s1,0.934,1.7,-7.5,23.0,-1.1,-0.9,nt,nt
CCN(CC)c1ccc(/C=C(/C#N)c2nc3ccccc3[nH]2)c(OC(C)C)c1,2.21,-314.1,-28.0,79.8*,3.2,5.9,76.7*,87.6*
CC(C)CC(=O)/C(=C/c1ccc(N(C)C)cc1)n1cncn1,nt,-4.8,nt,-3.3,-0.2,-1.5,nt,nt
CC(C)(C)OC(=O)NCc1ccc(NC(=O)c2nc[nH]c2C(=O)NCCCCNC(=O)c2[nH]cnc2C(=O)Nc2ccc(CNC(=O)OC(C)(C)C)cc2)cc1,nt,23.2,nt,96.1*,4.1,-1.3,6.8,nt
Cc1ccc(Cn2c(C(CO)Nc3nc(-c4ccc(Cl)c([N+](=O)[O-])c4)cs3)nc3ccccc32)cc1 (stereo unspecified),nt,13.6,nt,64.5*,-0.4,4.0,15.6,nt
Cc1cc(C(=O)NNC(=O)c2ccc(NC(=O)CC#N)cc2)c(C)o1,nt,-1.7,nt,-10.1,1.1,-2.1,nt,nt
O=C(Nc1cccc(S(=O)(=O)N2CCCC2)c1)c1ccc(Cl)nc1,nt,-8.2,nt,47.8,0.8,-3.6,nt,nt
COc1ccc(-c2ccc3c(=O)cc(-c4ccsc4)oc3c2)cn1,nt,5.0,nt,79.4*,-0.2,1.9,1.4,nt
Cc1oc(-c2ccc(Cl)cc2)nc1CN1CCC(C(=O)NCc2cccnc2)CC1,-0.339,8.1,-28.0,11.3,-2.5,-0.4,nt,nt
Nc1nc(SCC(=O)Nc2cc(Cl)c(Cl)cc2Cl)n[nH]1,nt,4.5,nt,-6.4,-2.4,-2.0,nt,nt
CN1CCc2c(sc(NC(=O)c3ccc(S(=O)(=O)N4CCCC4)cc3)c2C(N)=O)C1,nt,-1.9,nt,5.2,-0.2,-4.5,nt,nt
N=c1c2c(ncn1Cc1ccco1)Oc1c(ccc3ccccc13)C2c1ccccc1 (stereo unspecified),-0.508,23.2,3.9,70.5*,2.3,5.6,69.5*,54.8*
CC(C)c1nnc2n1N=C(c1ccc(Cl)cc1)CS2,nt,-10.6,nt,23.5,0.3,1.3,nt,nt
O=C(NC1CCCCC1)C(c1ccc(F)cc1)N(Cc1ccccc1)C(=O)CN1C(=O)c2ccccc2S1(=O)=O (stereo unspecified),-0.129,-8.7,-12.8,61.4*,5.8,23.1,65.7*,94.4*
Oc1ccc(/C=N/Nc2nccnc2Cl)c(O)c1,-0.0287,8.8,-33.1,57.1*,1.7,11.4,73.0*,38.9*
C=C[C@]1(C)C[C@H]1[C@H](NP(=O)(c1ccccc1)c1ccccc1)c1ccccc1,0.223,7.4,nt,11.1,-0.4,2.8,nt,nt
COc1ccccc1[C@H]1C(c2cccc(C)c2)=NN(c2ccccc2)[C@@H]1CO,nt,6.2,nt,55.9*,1.8,0.5,35.8,nt
O=C(CCn1nnc2ccccc21)OCC(=O)c1ccc(F)cc1,nt,-18.0,nt,17.0,0.8,-0.8,nt,nt
Nc1nonc1-n1nnc(C(=O)N/N=C/c2ccc(OCc3ccccc3)cc2)c1CNc1ccccc1,nt,-5.5,nt,77.4*,3.8,15.4,10.5,nt
CCNC(=O)CC1SC(=Nc2ccc(C)c([N+](=O)[O-])c2)N(C)C1=O (stereo unspecified),nt,-1.0,nt,21.7,0.1,-2.1,nt,nt
Cc1nn(-c2ccccc2)c(Cl)c1C(=O)N1CCN(c2ncnc3c2cnn3-c2ccccc2)CC1,-1.05,35.2,-52.4,97.0*,-5.3,-11.8,88.5*,58.5*
CCCNCc1cc(Br)ccc1OCC(=O)NCCc1ccccc1,-0.389,7.6,-7.2,2.4,1.7,-1.4,nt,nt
COc1ccc(Nc2nc(-c3cccs3)nc3ccccc23)cc1S(=O)(=O)N1CCOCC1,nt,22.8,nt,85.5*,3.6,24.8,82.4*,57.2*
Cc1cccn2c(=O)c3cc(C(=O)NCCN4CCOCC4)c(=N)n(CCc4ccccc4)c3nc12,-0.00558,15.9,-12.1,42.4,-1.2,-2.6,nt,nt
SMILES,Dynein transport,Beta2AR agonist,Mdm2 ligase inh,Mdm2 MdmX PPI,CHOP UPR activ,XBP1 UPR activ,Mdm2 MdmX conf,FLuc counter
N#CC(C#N)=c1ccc2c(c1)NC1(CCCCC1)N=2,-1.66,5.7,0.0,70.9*,12.2,1.4,49.9*,19.8
Cc1[nH]n(-c2ccccc2)c(=O)c1N=Nc1ccc(C(N)=O)cc1,nt,2.9,nt,18.1,-0.7,3.3,nt,nt
CC1CCCN(C(=O)COC(=O)C2=COCCO2)C1 (stereo unspecified),nt,0.5,nt,0.5,1.7,1.1,nt,nt
O=C(C#Cc1ccccc1)Nc1cccc(F)c1,nt,3.2,nt,98.0*,29.0,11.5,99.5*,30.5
O=C(CN1C(=O)NC(c2ccccc2)(c2ccccc2)C1=O)N1CCOCC1,nt,1.9,nt,1.9,-0.9,1.6,nt,nt
COC(=O)[C@@H]1Cc2c([nH]c3ccccc23)C(C)(C)N1C(=O)CCl,nt,4.3,nt,100.3*,8.5,9.7,98.0*,17.4
O=C(N/N=C/c1cc(Br)ccc1O)c1ccccc1Cl,-0.595,-2.2,-10.3,65.9*,0.6,3.7,68.8*,35.3
COc1cccc(C(=O)/C=C/c2ccc(OCC#N)c(OC)c2)c1,-3.04,7.8,-3.4,96.4*,8.9,3.8,42.6*,42.5*
CC(/C=N/NC(=O)c1cc(-c2ccncc2)nc2ccccc12)=C\c1ccco1,-0.155,18.7,-3.0,62.7*,-0.2,21.6,61.8*,96.9*

# Screening data: PubChem BioAssay, several laboratories
